In assay [1] the target is Mitogen-activated protein kinase 1 (Mus musculus) (UniProt P63085). In words: Inhibition of mouse Mitogen-activated protein kinase 2 at 10 uM. More on the design: scale not given: the % may be the effect or the level left. The method in brief: (§1)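 Upstate kinase selectivity panel: each kinase phosphorylated its peptide or protein substrate with 10 µM compound present and 10 µM ATP. Reactions were linear with time. Activity is reported as the mean percentage of control incubations, from duplicate determinations.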

For assay [2], the target named is MAP kinase-activated protein kinase 5 (Homo sapiens) (UniProt Q8IW41). The experiment in a line: Inhibition of human Protein kinase PRAK at 10 uM. Details: scale not given: the % may be the effect or the level left. In short, it runs like this: (§2)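 Outsourced selectivity panel. Each kinase phosphorylated its own peptide or protein substrate in the presence of 10 µM compound and 10 µM ATP, within the linear time range. Activity given as mean percent of control incubations from duplicate determinations.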

The nature of assay [3]: Increased glycogen synthase activity in HEK293 cells. The note with it: Homo sapiens. Type of assay: functional, cell-based. In short, it runs like this:
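HEK293 cells starved of serum and glucose for 3 h, then exposed to compound or vehicle for 90 min at 37 °C. Cells lysed by three freeze–thaw cycles and lysates clarified. GS activity read as 14C-UDP-glucose incorporation into glycogen, with and without glucose 6-phosphate. EC50 from 6–10 concentrations; ≥3 experiments in duplicate; mean ± SEM.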

For assay [4], the target named is MAP kinase-activated protein kinase 2 (Homo sapiens) (UniProt P49137). In words: Inhibition of human MAP kinase-activated protein kinase 2 at 10 uM. More on the design: scale not given: the % may be the effect or the level left. In short, it runs like this:
as §2

For assay [5], the target named is Protein kinase C alpha type (Homo sapiens, UniProt P17252). In words: Inhibition of human Protein kinase C alpha at 10 uM. Details: scale not given: the % may be the effect or the level left. In short, it runs like this:
as §2

For assay [6], the target named is Mitogen-activated protein kinase 1 (Homo sapiens) (UniProt P28482). In words: Inhibition of human Mitogen-activated protein kinase 1 at 10 uM. More on the design: scale not given: the % may be the effect or the level left. The method in brief: as §2
The target of assay [7] is RAC-beta serine/threonine-protein kinase (Homo sapiens) (UniProt P31751). In words: Inhibition of Protein kinase B beta at 10 uM. More on the design: scale not given: the % may be the effect or the level left. The method in brief: as §2
The target of assay [8] is Serine/threonine-protein kinase N2 (Homo sapiens) (UniProt Q16513). The experiment in a line: Inhibition of human Protein kinase C related kinase 2 (PRK2) at 10 uM. More on the design: scale not given: the % may be the effect or the level left. The method in brief: as §2
For assay [9], the target named is Insulin-like growth factor 1 receptor (Homo sapiens) (UniProt P08069). The experiment in a line: Inhibition of Type 1 insulin like growth factor receptor at 10 uM. Details: scale not given: the % may be the effect or the level left. The method in brief:
as §2

Assay [10] addresses Tyrosine-protein kinase CSK (Homo sapiens) (UniProt P41240). In words: Inhibition of Csk tyrosine kinase at 10 uM. Details: scale not given: the % may be the effect or the level left. In short, it runs like this: as §2
For assay [11], the target named is Dual specificity mitogen-activated protein kinase kinase 7 (Homo sapiens) (UniProt O14733). The experiment in a line: Inhibition of human Mitogen activated protein kinase kinase 7 beta at 10 uM. Details: scale not given: the % may be the effect or the level left. The method in brief:
as §2

In assay [12] the target is Protein kinase C theta type (Homo sapiens, UniProt Q04759). The experiment in a line: Inhibition of Protein kinase C theta at 10 uM. Details: scale not given: the % may be the effect or the level left. The method in brief:
as §2

Assay [13] addresses Ribosomal protein S6 kinase (P70S6K) (Homo sapiens) (UniProt Q9UBS0+P23443). In words: Inhibition of human Ribosomal protein S6 kinase (p70S6K) at 10 uM. Type of assay: protein-complex assay. More on the design: scale not given: the % may be the effect or the level left. The method in brief: as §1
Assay [14] addresses Cyclin-dependent kinase 2/cyclin E (Homo sapiens) (UniProt P24864+P24941+O96020). In words: Inhibition of Cyclin-dependent kinase 2-cyclin E at 10 uM. Details: scale not given: the % may be the effect or the level left. Type of assay: protein-complex assay. In short, it runs like this:
as §2

A short description of assay [15]: Inhibition of Casein Kinase I. Details: species or system Rattus norvegicus. The method in brief:
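Reaction started with 30–150 ng kinase, run 1 h at 30 °C. Peptides captured on streptavidin plates and counted. IC50 from 6–10 concentrations; ≥3 experiments in duplicate; ± SEM.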

Assay [16] addresses Proto-oncogene tyrosine-protein kinase Src (Homo sapiens) (UniProt P12931). The experiment in a line: Inhibition of human Src tyrosine kinase at 10 uM. Details: scale not given: the % may be the effect or the level left. The method in brief:
as §1

For assay [17], the target named is Mitogen-activated protein kinase 8 (Homo sapiens) (UniProt P45983). The experiment in a line: Inhibition of human c-Jun N-terminal kinase 1-alpha 1 at 10 uM. More on the design: scale not given: the % may be the effect or the level left. The method in brief: as §1
In assay [18] the target is Protein kinase C gamma type (Homo sapiens, UniProt P05129). The experiment in a line: Inhibition of human Protein kinase C gamma at 10 uM. Details: scale not given: the % may be the effect or the level left. The method in brief:
as §2

The target in assay [19] is Ribosomal protein S6 kinase alpha-3 (Homo sapiens) (UniProt P51812). In words: (§3) Inhibition of Ribosomal S6 kinase 3 at 10 uM. Details: scale not given: the % may be the effect or the level left. The method in brief:
as §2

In assay [20] the target is Cyclin-dependent kinase 5/CDK5 activator 1 (Homo sapiens) (UniProt Q00535+Q15078). The experiment in a line: Inhibition of Cyclin-dependent kinase 5-p35nck5a at 10 uM. Type of assay: protein-complex assay. Details: scale not given: the % may be the effect or the level left. The method in brief:
as §2

Assay [21] deals with Cyclin-dependent kinase 7/ cyclin H (Homo sapiens) (UniProt P51946+P50613). In words: Inhibition of cyclin-dependent kinase 7-cyclin H at 10 uM. Type of assay: protein-complex assay. Details: scale not given: the % may be the effect or the level left. The method in brief: as §2
The test system of the next assay is Saccharomyces cerevisiae. The experiment in a line: Inhibition of yeast Casein kinase I at 10 uM. More on the design: scale not given: the % may be the effect or the level left. In short, it runs like this: as §1
Assay [22] concerns the target Serine/threonine-protein kinase N2 (Homo sapiens) (UniProt Q16513). In words: Inhibition of human protein kinase C-related protein kinase 2 (PRK2) at 10 uM. More on the design: scale not given: the % may be the effect or the level left. In short, it runs like this:
as §1

Assay [23] concerns the target Mitogen-activated protein kinase 8 (Homo sapiens) (UniProt P45983). The experiment in a line: Inhibition of human JNK1-alpha-1 at 10 uM. Details: scale not given: the % may be the effect or the level left. In short, it runs like this:
as §2

The target of assay [24] is Ribosomal protein S6 kinase alpha-3 (Homo sapiens) (UniProt P51812). Described as §3. In short, it runs like this: as §2
Assay [25] deals with Insulin receptor (Homo sapiens) (UniProt P06213). In words: Inhibition of Insulin receptor at 10 uM. More on the design: scale not given: the % may be the effect or the level left. The method in brief: as §2

Where only a bound is given, the exact number is not on record here.

Chain of Mitogen-activated protein kinase 1 (Mus musculus) (P63085 whole entry): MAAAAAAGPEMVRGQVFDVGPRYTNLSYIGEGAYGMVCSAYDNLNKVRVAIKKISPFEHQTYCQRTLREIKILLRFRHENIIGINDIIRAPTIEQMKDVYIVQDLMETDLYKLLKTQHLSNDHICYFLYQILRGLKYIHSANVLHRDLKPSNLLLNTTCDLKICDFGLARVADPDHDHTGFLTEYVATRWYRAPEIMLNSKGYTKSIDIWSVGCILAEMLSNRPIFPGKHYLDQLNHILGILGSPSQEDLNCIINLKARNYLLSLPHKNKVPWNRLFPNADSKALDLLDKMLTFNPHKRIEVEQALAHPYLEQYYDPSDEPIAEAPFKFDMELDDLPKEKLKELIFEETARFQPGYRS
Chain of Tyrosine-protein kinase CSK (Homo sapiens) (P41240 2-450 limits assumed): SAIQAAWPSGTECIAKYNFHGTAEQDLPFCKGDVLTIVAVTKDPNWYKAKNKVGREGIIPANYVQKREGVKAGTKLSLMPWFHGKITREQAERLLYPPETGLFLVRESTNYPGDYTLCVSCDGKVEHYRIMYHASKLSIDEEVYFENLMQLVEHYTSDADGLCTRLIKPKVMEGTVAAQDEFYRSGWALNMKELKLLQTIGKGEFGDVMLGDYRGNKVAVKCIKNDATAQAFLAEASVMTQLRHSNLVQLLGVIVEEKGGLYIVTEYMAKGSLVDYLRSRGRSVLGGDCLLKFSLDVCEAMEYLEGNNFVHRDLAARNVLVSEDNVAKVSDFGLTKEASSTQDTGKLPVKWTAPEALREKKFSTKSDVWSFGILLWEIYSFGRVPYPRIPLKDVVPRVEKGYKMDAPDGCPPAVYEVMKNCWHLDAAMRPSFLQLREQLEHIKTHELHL
Chain of Mitogen-activated protein kinase 8 (Homo sapiens) (P45983 whole entry): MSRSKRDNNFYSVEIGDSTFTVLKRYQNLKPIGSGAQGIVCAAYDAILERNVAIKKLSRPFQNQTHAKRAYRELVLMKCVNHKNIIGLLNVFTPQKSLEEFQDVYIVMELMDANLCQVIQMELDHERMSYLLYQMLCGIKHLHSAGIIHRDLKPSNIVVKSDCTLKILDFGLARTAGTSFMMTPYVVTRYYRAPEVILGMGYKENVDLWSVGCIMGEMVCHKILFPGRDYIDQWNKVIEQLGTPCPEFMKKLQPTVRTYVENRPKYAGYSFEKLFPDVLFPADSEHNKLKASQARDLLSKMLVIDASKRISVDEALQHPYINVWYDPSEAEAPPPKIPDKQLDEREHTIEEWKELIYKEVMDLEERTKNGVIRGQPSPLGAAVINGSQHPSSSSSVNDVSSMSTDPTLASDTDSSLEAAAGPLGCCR
Chain of Cyclin-dependent kinase 5/CDK5 activator 1 (Homo sapiens) (Q00535 whole entry): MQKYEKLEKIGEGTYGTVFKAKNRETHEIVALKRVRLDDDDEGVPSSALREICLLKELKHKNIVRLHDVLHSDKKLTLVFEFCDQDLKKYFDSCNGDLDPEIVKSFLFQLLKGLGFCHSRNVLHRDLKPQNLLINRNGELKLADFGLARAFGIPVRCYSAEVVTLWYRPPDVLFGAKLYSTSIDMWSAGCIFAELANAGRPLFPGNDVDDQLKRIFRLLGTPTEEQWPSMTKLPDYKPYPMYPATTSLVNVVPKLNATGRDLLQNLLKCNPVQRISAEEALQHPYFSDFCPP
Chain of Cyclin-dependent kinase 5/CDK5 activator 1 (Homo sapiens) (Q15078 99-307 partner limits assumed): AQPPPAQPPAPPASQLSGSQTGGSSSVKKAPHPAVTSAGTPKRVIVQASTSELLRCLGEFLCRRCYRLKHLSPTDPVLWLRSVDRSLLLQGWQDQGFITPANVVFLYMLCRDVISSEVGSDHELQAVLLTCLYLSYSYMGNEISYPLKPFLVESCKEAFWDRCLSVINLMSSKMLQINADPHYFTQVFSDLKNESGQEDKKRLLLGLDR
Chain of Dual specificity mitogen-activated protein kinase kinase 7 (Homo sapiens) (O14733 whole entry): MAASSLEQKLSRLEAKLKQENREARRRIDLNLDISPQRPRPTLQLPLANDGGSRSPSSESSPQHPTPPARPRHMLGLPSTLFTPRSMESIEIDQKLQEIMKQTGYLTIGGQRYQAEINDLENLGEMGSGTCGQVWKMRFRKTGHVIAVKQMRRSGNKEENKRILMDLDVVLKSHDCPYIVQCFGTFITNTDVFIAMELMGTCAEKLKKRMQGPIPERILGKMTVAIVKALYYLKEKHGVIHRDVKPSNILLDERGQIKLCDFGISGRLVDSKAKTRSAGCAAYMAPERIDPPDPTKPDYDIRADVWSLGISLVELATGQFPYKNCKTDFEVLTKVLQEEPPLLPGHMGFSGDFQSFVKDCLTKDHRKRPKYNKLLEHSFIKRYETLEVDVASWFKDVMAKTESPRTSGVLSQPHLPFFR
Chain of Protein kinase C theta type (Q04759 whole entry, looked up): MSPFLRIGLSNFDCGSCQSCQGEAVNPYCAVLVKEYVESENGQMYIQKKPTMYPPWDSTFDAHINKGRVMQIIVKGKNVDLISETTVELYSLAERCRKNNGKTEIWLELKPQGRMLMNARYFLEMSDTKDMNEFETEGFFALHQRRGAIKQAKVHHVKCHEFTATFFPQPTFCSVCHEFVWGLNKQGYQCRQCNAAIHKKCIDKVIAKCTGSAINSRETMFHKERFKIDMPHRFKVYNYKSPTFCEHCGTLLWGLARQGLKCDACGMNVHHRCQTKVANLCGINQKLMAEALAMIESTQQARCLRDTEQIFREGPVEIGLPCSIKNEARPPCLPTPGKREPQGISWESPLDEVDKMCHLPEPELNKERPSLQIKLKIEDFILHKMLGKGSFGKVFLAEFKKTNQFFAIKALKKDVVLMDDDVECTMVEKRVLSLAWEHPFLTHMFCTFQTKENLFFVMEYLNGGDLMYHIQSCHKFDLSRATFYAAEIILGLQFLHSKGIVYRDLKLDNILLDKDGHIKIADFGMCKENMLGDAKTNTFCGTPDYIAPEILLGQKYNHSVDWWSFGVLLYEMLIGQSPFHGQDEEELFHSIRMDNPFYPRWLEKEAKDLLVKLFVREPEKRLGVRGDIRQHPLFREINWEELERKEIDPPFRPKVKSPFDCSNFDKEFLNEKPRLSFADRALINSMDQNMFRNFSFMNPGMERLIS
Chain of Serine/threonine-protein kinase N2 (Homo sapiens) (Q16513 whole entry, looked up): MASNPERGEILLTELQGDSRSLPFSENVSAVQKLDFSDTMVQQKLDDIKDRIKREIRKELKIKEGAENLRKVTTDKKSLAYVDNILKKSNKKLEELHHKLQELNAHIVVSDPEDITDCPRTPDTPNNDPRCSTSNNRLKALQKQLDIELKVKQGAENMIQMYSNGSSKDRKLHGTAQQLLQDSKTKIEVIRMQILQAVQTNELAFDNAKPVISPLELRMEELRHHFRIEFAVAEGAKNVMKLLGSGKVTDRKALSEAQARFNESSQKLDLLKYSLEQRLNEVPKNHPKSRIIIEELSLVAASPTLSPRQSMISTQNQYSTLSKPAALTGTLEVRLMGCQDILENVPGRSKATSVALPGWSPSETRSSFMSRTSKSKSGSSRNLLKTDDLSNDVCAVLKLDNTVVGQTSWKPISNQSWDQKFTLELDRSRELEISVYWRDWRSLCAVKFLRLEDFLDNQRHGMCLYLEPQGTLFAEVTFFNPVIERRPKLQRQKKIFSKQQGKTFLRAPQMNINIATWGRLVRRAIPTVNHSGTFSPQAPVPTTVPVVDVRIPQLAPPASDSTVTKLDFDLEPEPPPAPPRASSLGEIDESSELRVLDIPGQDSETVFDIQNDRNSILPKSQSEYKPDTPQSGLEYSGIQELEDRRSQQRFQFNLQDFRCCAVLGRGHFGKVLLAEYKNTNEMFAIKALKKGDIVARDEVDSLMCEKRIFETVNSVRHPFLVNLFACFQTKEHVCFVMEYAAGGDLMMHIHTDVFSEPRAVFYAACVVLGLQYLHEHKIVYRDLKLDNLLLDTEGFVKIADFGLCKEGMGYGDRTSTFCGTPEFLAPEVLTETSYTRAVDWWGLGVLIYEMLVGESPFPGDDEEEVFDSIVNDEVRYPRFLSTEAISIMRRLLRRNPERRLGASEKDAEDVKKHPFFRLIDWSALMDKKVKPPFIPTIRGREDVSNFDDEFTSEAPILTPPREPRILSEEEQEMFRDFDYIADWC
Chain of MAP kinase-activated protein kinase 2 (Homo sapiens) (P49137 whole entry, looked up): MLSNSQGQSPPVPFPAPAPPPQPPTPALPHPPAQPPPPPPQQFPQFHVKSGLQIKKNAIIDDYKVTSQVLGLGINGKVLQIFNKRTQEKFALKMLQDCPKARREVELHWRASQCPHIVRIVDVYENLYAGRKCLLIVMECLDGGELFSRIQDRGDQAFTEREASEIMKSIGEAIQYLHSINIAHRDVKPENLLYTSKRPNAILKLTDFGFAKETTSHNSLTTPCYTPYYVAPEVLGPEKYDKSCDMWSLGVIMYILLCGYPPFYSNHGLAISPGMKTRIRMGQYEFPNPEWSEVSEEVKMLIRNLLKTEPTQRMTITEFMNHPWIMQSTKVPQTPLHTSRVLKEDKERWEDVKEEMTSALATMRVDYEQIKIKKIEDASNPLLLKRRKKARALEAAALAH

As for `O=C1NC(=O)C2=C1c1cn(c3ncccc13)CCOCCOCCOCCn1cc2c2cccnc21`, the Activity in [1] amounted to 85%; in [2], 88%; in assay [4] it was 97%; in assay [5] it was 51%; in assay [6], 106%; in assay [7] it was 93%. In addition, the Activity in assay [8] came out at 92%; in assay [9], 107%; in assay [10], 84%; in assay [11], 129%; in assay [12], 71%; in [13] it was 92%. Moreover, the Activity in assay [14] is 67%; in assay [16], 90%; in assay [17] it was 78%; in assay [18], 77%; in assay [19], 21%; in assay [20], 82%. Further, the Activity in [21] was determined as 85%; in the assay on Saccharomyces cerevisiae, 84%. In assay [3], a half-maximal response (EC50) required 0.06 µM. The concentration for half-maximal inhibition (IC50) (in general, the concentration at which inhibition is half-maximal) in [15] is above 10 µM.

Regarding `O=C1NC(=O)C2=C1c1cn(c3ncccc13)CCOCCOCCOCCOCCn1cc2c2cccnc21`, the Activity in assay [1] was 88%; in [2], 102%; in assay [22], 104%; in assay [4] it was 85%; in assay [23] it was 98%; in assay [5], 94%. Besides, the Activity was 97% in assay [7]; 97% in [9]; 103% in [10]; 132% in assay [11]; 88% in assay [12]; 93% in assay [13]. Moreover, the Activity in assay [14] came to 100%; in assay [16] it was 89%; in assay [18] it was 96%; in [20], 105%; in assay [21] it was 86%; with Saccharomyces cerevisiae it was 89%. This molecule yielded an Activity in assay [25] of 92%. For the same molecule, in [3], the EC50 (usually the concentration at which the effect is half-maximal) was 0.39 µM. In assay [24], the Of control stood at 63%. In assay [15], this molecule came in with an IC50 above 10 µM.
